“And” between values parts separate entries of the source, which are not always exact repeats. Equal values may be shown once. “Also recorded” adds a separate entry of the source. Read-outs that look alike come from different tables or passages of the source.
How the values were obtained:
[1] = tested on: HIV-1 IIIB (A17 variant) virus; experiment: microbe, parasite or virus in culture; format: cell-based; details: for EC50: Human immunodeficiency virus 1, IIIB, TZM-bl
[2] = Cytotoxicity in TZM-bl cells; format: cell-based; details: human
[3] = target: HIV reverse transcriptase (Human immunodeficiency virus type 1 group M subtype B, UniProt P03366); experiment: HIV RT inhibition, fluorescent EnzChek/PicoGreen assay; format: biochemical, HIV-1
primary mouse neurons [4] = experiment: Neuronal toxicity by MAP-2 staining in primary mouse neurons; format: cell-based; details: for TC50 (µM) Relative MAP-2 Area / TC50 (µM) Relative MAP-2 intensity: 48 hr, 0.1 to 10,000 nM, ±SD; for estimated TC10: primary neurons, discussion
HIV-1 IIIB virus = experiment: Inhibition of wild-type HIV-1; format: cell-based
[5] = cited from earlier work
primary mouse neurons [6] = experiment: Calcium imaging in primary mouse neuron cultures; format: cell-based; details: 1 µM
Outline: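 Primary mouse cortex/hippocampus cultures were seeded at 20,000 cells/cm2 on poly-D-lysine coverslips in Neurobasal Plus/B27 Plus/Glutamax (>95% neurons by day 4). At 14–18 days in vitro, neurons were loaded with Fluo-4 AM (2 µM) in aCSF (NaCl 137, KCl 5.0, CaCl2 2.3, MgCl2 1.3, glucose 20 mM). Average spikes were scored in acute and delayed phases plus a summation average, versus matched controls. Statistics: Brown-Forsythe/Welch ANOVA with Dunnett's T3.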

TZM-bl cells = experiment: Cytotoxicity in TZM-bl cells; format: cell-based
HIV = details: cited from earlier work
hERG = hERG (Homo sapiens, UniProt Q12809); details: cited from earlier work
HIV-RT = details: substituted pyridinones; cited from earlier work
Caco-2 cells = experiment: Efflux in Caco-2 cells; format: in vitro ADME
Solubility = format: physicochemical
L100I/K103N HIV mutant = experiment: Inhibition of NNRTI-resistant L100I/K103N mutant in TZM-bl cells; format: cell-based, HIV-1; details: 0.05–500 nM
[7] = Metabolic stability in human liver microsomes; format: in vitro ADME
[8] = Single-dose pharmacokinetics in mice; details: mouse
[9] = Metabolic stability in mouse liver microsomes; format: in vitro ADME
Balb/C male mice = experiment: In vivo acute toxicity study; details: 2000 mg/kg single oral dose, 14 days
Balb/C mice = experiment: In vivo subacute toxicity study; details: 30 days
K103N HIV mutant = experiment: Inhibition of NNRTI-resistant K103N mutant in TZM-bl cells; format: cell-based, HIV-1; details: 0.05–500 nM
Y181C HIV mutant = experiment: Inhibition of NNRTI-resistant Y181C mutant in TZM-bl cells; format: cell-based, HIV-1; details: 0.05–500 nM
Protein binding = format: in vitro ADME
[10] = Human immunodeficiency virus 1, IIIB, TZM-bl, read-out: WT EC50 (nM)

Sequence of hERG (Q12809 whole entry): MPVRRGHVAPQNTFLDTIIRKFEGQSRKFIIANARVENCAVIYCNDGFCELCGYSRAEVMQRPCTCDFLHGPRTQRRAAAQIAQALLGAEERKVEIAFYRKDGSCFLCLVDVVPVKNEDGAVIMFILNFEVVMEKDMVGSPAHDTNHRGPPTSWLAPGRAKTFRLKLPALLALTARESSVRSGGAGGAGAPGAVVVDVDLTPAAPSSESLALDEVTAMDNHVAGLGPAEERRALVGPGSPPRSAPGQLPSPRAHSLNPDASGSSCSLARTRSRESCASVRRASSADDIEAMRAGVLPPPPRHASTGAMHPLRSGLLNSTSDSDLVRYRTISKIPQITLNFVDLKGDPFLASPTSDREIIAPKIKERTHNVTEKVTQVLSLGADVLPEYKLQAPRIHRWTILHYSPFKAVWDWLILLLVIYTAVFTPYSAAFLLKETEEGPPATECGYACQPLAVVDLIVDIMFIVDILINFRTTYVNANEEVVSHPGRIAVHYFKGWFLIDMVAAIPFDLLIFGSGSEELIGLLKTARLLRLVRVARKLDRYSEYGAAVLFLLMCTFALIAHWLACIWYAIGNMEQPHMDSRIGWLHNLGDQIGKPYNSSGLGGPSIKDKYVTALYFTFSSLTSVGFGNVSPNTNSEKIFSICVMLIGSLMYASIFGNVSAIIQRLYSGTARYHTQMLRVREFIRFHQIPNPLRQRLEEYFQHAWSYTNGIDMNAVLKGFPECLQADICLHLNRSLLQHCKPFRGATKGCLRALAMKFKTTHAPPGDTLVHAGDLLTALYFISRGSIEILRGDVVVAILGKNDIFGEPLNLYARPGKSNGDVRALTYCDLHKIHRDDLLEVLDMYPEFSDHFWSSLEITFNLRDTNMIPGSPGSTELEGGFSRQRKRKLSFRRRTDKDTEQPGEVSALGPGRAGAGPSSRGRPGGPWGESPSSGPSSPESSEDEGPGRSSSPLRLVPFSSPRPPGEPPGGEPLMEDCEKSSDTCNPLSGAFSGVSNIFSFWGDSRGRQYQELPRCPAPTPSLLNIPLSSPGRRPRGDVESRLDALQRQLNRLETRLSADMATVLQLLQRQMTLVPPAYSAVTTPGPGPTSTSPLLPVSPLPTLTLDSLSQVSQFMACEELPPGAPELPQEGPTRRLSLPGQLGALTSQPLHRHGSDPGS

For `N#Cc1ccc2c(S(=O)(=O)n3nc(Nc4ccc(C#N)c(C#N)c4)nc3N)cccc2c1` [compound 12126055, 4-[[5-amino-1-[(6-cyano-1-naphthyl)sulfonyl]-1,2,4-triazol-3-yl]amino]phthalonitrile], the EC50 ([1]; read-out: A17 EC50 (nM)) was 49 ± 9.5 nM, the CC50 at 48 h [2] was 28 ± 66 µM and the EC50 [3] was 0.35 ± 0.13 µM. The “TC50 (µM) Relative MAP-2 Area” value (primary mouse neurons [4]) was 48 ± 86 µM, the “TC50 (µM) Relative MAP-2 intensity” value (primary mouse neurons [4]) was 50 ± 140 µM and the EC50 (HIV-1 IIIB virus; [10]) was 0.21 ± 0.01 nM.

In the case of `O=C1Nc2ccc(Cl)cc2[C@@](C#CC2CC2)(C(F)(F)F)O1` [EFV, efavirenz], the plasma levels ([5]; human, in vivo) is listed as 3.17 to 12.67 µM, the “estimated TC10” value (primary mouse neurons [4]) is listed as 0.07 µM and the “calcium accumulation, delayed phase (in words)” value (primary mouse neurons [6]) is listed as “pronounced increase”. For the same molecule, the “calcium spiking frequency, acute phase (in words)” value (primary mouse neurons [6]) was “acute suppression”.

In the case of `Nc1nc(Nc2ccc(Cl)cc2)nn1S(=O)(=O)c1ccc2ccccc2c1` [compound 11626007, N^3-(4-chlorophenyl)-1-(2-naphthylsulfonyl)-1,2,4-triazole-3,5-diamine], the “inhibition of A17 mutant (in words)” value ([1]; TZM-bl cells, early screening) is reported as “No appreciable inhibition”, the “toxicity in MTS assay (in words)” value (TZM-bl cells) is reported as “No observable toxicity” and the EC50 [3] is reported as 0.28 ± 0.1 µM. For the same molecule, the “TC50 (µM) Relative MAP-2 Area” value (primary mouse neurons [4]) was 34 ± 46 µM and the “TC50 (µM) Relative MAP-2 intensity” value (primary mouse neurons [4]) was 23 ± 18 µM.

With `N#Cc1ccc(Nc2nc(N)n(S(=O)(=O)c3cccc4cc(C#N)ccc34)n2)cc1` [compound 11726152, 5-[[5-amino-3-(4-cyanoanilino)-1,2,4-triazol-1-yl]sulfonyl]naphthalene-2-carbonitrile] the EC50 ([1]; read-out: A17 EC50 (nM)) was 49 ± 7.8 nM, the EC50 [3] was 0.7 ± 0.22 µM and the “TC50 (µM) Relative MAP-2 Area” value (primary mouse neurons [4]) was 1.2 ± 0.6 µM. The “TC50 (µM) Relative MAP-2 intensity” value (primary mouse neurons [4]) was 1.0 ± 0.5 µM, the “Safety Index” value (primary mouse neurons [4]; TC10/(100*EC50), relative MAP-2 area) was 1.6 and the EC50 (HIV-1 IIIB virus; [10]) was 0.35 ± 0.05 nM.

For `N#Cc1ccc(Nc2nc(N)n(S(=O)(=O)c3c(Cl)nc4sccn34)n2)cc1` [compound 11926331, 4-[[5-amino-1-(6-chloroimidazo[2,1-b]thiazol-5-yl)sulfonyl-1,2,4-triazol-3-yl]amino]-benzonitrile], the “RT activity (in words)” value ([3]; Table S1) was “excellent” and the “whole cell virus activity (in words)” value (HIV-1 IIIB virus; Table S1) was “excellent”.

For `Cc1cc(/C=C/C#N)cc(C)c1Nc1ccnc(Nc2ccc(C#N)cc2)n1` [RPV, rilpivirine], the EC50 ([1]; read-out: A17 EC50 (nM)) is listed as 2.5 ± 1.9 nM, the “proposed plasma target concentration (protein binding-adjusted EC90)” value (HIV) is listed as 0.0121 mg/L and the EC90 (HIV; read-out: proposed plasma target concentration (protein binding-adjusted EC90)) is listed as 0.033 µM. The EC50 [3] was 0.16 ± 0.06 µM, the “recorded CSF concentrations” value [5] was “up to 2.9 ng/ml and ≤ 7.9 nM” and the “estimated TC10” value (primary mouse neurons [4]) was 0.6 to 0.93 µM. The “calcium spiking frequency, acute phase (in words)” value (primary mouse neurons [6]) was “acute suppression”, the “concentration shown to inhibit hERG in vitro” value (hERG) was 0.3 µM and the EC50 (HIV-1 IIIB virus; [10]) was 0.35 ± 0.03 nM.

In the case of `CO[P@](=O)(c1cc(C)cc(/C=C/C#N)c1)c1c(C(N)=O)[nH]c2ccc(Cl)cc12` [IDX899], the EC50 (HIV; aryl-phospho-indole) is given as 0.001 µM.

In the case of `Cn1c(Cn2ccc(C(F)(F)F)c(Oc3cc(Cl)cc(C#N)c3)c2=O)n[nH]c1=O` [Doravirine, doravirine], the IC50 (HIV-RT) is given as 0.011 µM.

In the case of `N#C/C=C/c1ccc2c(S(=O)(=O)n3nc(Nc4ccc(C#N)c(Cl)c4)nc3N)cccc2c1` [compound 12126065, 4-[[5-amino-1-[[6-[(E)-2-cyanovinyl]-1-naphthyl]sulfonyl]-1,2,4-triazol-3-yl]amino]-2-chloro-benzonitrile], the “efflux in Caco-2 cells (in words)” value (Caco-2 cells) is reported as “no indication of efflux”, the “solubility (in words)” value (Solubility) is reported as “poor” and the EC50 ([1]; read-out: A17 EC50 (nM)) is reported as 3.4 ± 1.1 nM. For the same molecule, the EC50 ([1]; read-out: EC50 against K103N/Y181C double mutant) was 1.33 ± 0.16 nM, the “activity against L100I/K103N mutant (in words)” value (L100I/K103N HIV mutant) was “not drastically mitigated; also recorded: retained activity” and the “metabolic stability (in words)” value [7] was “good”. The half-life ([8]; male, Balb/C, plasma, po, 250 mg/kg) was 7.7 ± 1.57 h, the “in vivo brain penetration (in words)” value ([8]; in vivo) was “good” and the “metabolic stability (in words)” value [9] was “good”. The “acute toxicity (in words)” value (Balb/C male mice) was “no in vivo acute or subacute toxicity; also recorded: No visible signs of intoxication”, the “aspartate aminotransferase activity versus control (in words)” value (Balb/C mice; 250 mg/kg group only) was “reduced aspartate aminotransferase activity” and the “subacute toxicity (in words)” value (Balb/C mice; 25 and 250 mg/kg daily) was “no in vivo acute or subacute toxicity”. For the same molecule, the “activity against K103N mutant (in words)” value (K103N HIV mutant) was “retained activity”, the EC50 [3] was 0.23 ± 0.07 µM and the “activity against Y181C mutant (in words)” value (Y181C HIV mutant) was “retained activity”. For the same molecule, the “TC50 (µM) Relative MAP-2 Area” value (primary mouse neurons [4]) was 100 ± 410 µM, the “TC50 (µM) Relative MAP-2 intensity” value (primary mouse neurons [4]) was over 10 µM and the “Estimated TC10 (µM) Relative MAP-2 Intensity” value (primary mouse neurons [4]; concentration of 10% loss of MAP-2) was over 10 µM. The “50% toxicity concentration (TC50)” value (primary mouse neurons [4]; mouse neurons, as stated in abstract) was over 100 µM, the “neurotoxicity in mouse neurons (in words)” value (primary mouse neurons [4]; up to 10 µM) was “minimal neurotoxicity” and the “protein binding (in words)” value (Protein binding) was “high”. For the same molecule, the EC50 (HIV-1 IIIB virus; Human immunodeficiency virus 1, IIIB, TZM, read-out: EC50 against wild-type HIV-1 in TZM cells) was 0.24 nM, the EC50 (HIV-1 IIIB virus; Human immunodeficiency virus 1, IIIB, TZM-bl, read-out: EC50 (TZM, WT)) was 0.263 nM and the EC50 (HIV-1 IIIB virus; [10]) was 0.47 ± 0.05 nM. It also gave an EC90 (HIV-1 IIIB virus; Human immunodeficiency virus 1, IIIB, TZM-bl, read-out: estimated EC90) of 0.019 µM.

For `N#Cc1ccc2c(S(=O)(=O)n3nc(Nc4ccc(C#N)c(Cl)c4)nc3N)cccc2c1` [compound 11826116, 5-[[5-amino-3-(3-chloro-4-cyano-anilino)-1,2,4-triazol-1-yl]sulfonyl]naphthalene-2-carbonitrile], the EC50 ([1]; read-out: A17 EC50 (nM)) was 25 ± 6.6 nM and the EC50 (HIV-1 IIIB virus; [10]) was 0.34 ± 0.04 nM.

Reference: article PMC10269403 (Journal of medicinal chemistry, 2023)
